According to ChEMBL document CHEMBL4138085, “Design, synthesis and antimicrobial evaluation of novel benzimidazole-incorporated sulfonamide analogues” (Eur J Med Chem, 2017):
Values after ≈ are worked out from the molar mass of the structure shown.

Experiments:
Staphylococcus aureus [1] = experiment: Antibacterial activity against Staphylococcus aureus ATCC 25923 after 24 hrs by NCCLS two fold broth microdilution method; assay type: functional; conditions: ATCC 25923, 24 h
In short: (§1)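 Two-fold serial broth microdilution in 96-well plates following NCCLS. Compounds were dissolved in DMSO as stocks, then diluted in Mueller–Hinton broth to final concentrations of 0.5–512 µg/mL. Plates were inoculated and incubated at 37 °C for 24 h, with growth read visually and spectrophotometrically. MIC was taken as the lowest concentration giving complete growth inhibition. Run in triplicate, with a DMSO-plus-inoculum solvent control.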

Staphylococcus aureus [2] = experiment: Antibacterial activity against methicillin-resistant Staphylococcus aureus N315 after 24 hrs by NCCLS two fold broth microdilution method; assay type: functional; conditions: N315, 24 h
In short: (§2)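 Two-fold serial broth microdilution per NCCLS. Chloromycin and norfloxacin as reference drugs; DMSO with inoculum, no drug, as solvent control. Incubation 37 °C for 24 h. Growth read visually and spectrophotometrically. MIC is the lowest concentration completely inhibiting growth; triplicate.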

Bacillus subtilis = experiment: Antibacterial activity against Bacillus subtilis ATCC 21216 after 24 hrs by NCCLS two fold broth microdilution method; assay type: functional; conditions: ATCC 21216, 24 h; in short: as §1
Micrococcus luteus = experiment: Antibacterial activity against Micrococcus luteus ATCC 4698 after 24 hrs by NCCLS two fold broth microdilution method; assay type: functional; conditions: NCTC 2665, 24 h; in short: as §1
Bacillus = experiment: Antibacterial activity against Bacillus proteus ATCC 13315 after 24 hrs by NCCLS two fold broth microdilution method; assay type: functional; conditions: ATCC 13315, 24 h; in short: as §1
Escherichia coli = experiment: Antibacterial activity against Escherichia coli ATCC 8099 after 24 hrs by NCCLS two fold broth microdilution method; assay type: functional; conditions: ATCC 8099, 24 h
In short: as §1, with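 “NCCLS.” for “NCCLS. Compounds were dissolved in DMSO as stocks, then diluted in Mueller–Hinton broth to final concentrations of 0.5–512 µg/mL.”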

Pseudomonas aeruginosa = experiment: Antibacterial activity against Pseudomonas aeruginosa ATCC 27853 after 24 hrs by NCCLS two fold broth microdilution method; assay type: functional; conditions: ATCC 27853, 24 h
In short: as §1, with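 “NCCLS.” for “NCCLS. Compounds were dissolved in DMSO as stocks, then diluted in Mueller–Hinton broth to final concentrations of 0.5–512 µg/mL.”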

Salmonella typhi = experiment: Antibacterial activity against Bacillus typhi after 24 hrs by NCCLS two fold broth microdilution method; assay type: functional, Salmonella enterica subsp. enterica serovar Typhi; conditions: Salmonella enterica
In short: as §2, with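 “NCCLS. DMSO stocks diluted in Mueller–Hinton broth to 512, 256, 128, 64, 32, 16, 8, 4, 2, 1, 0.5 µg/mL.” for “NCCLS.”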

Candida albicans = experiment: Antifungal activity against Candida albicans ATCC 76615 after 24 hrs by NCCLS two fold broth microdilution method; assay type: functional; conditions: ATCC 76615, 24 h
In short: (§3)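 Two-fold serial microdilution following NCCLS. A spore suspension in sterile distilled water was prepared from one-day-old cultures grown on Sabouraud agar and adjusted to a final 1–5 × 10^3 spores/mL. DMSO stocks were diluted in RPMI 1640 to eleven concentrations (0.5–512 µg/mL), inoculated and held at 35 °C for 24 h. Growth was read visually and spectrophotometrically, MIC was the lowest concentration with complete inhibition, and runs were in triplicate.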

Pichia norvegensis = experiment: Antifungal activity against Candida mycoderma after 24 hrs by NCCLS two fold broth microdilution method; assay type: functional
Cyberlindnera jadinii = experiment: Antifungal activity against Candida utilis after 24 hrs by NCCLS two fold broth microdilution method; assay type: functional; conditions: Williopsis jadinii; in short: as §3
Saccharomyces cerevisiae = experiment: Antifungal activity against Saccharomyces cerevisiae after 24 hrs by NCCLS two fold broth microdilution method; assay type: functional; in short: as §3
Aspergillus flavus = experiment: Antifungal activity against Aspergillus flavus after 24 hrs by NCCLS two fold broth microdilution method; assay type: functional; in short: as §3

CCCCCCCCCCCCn1c(CS(=O)(=O)c2ccc(N)cc2)nc2ccccc21
MIC (Staphylococcus aureus [1]): 512 µg/mL (≈ 1120 µM)
MIC (Staphylococcus aureus [2]): 512 µg/mL (≈ 1120 µM)
MIC (Bacillus subtilis): 512 µg/mL (≈ 1120 µM)
MIC (Micrococcus luteus): 256 µg/mL (≈ 562 µM)
MIC (Bacillus): 512 µg/mL (≈ 1120 µM)
MIC (Escherichia coli): 512 µg/mL (≈ 1120 µM)
MIC (Pseudomonas aeruginosa): 512 µg/mL (≈ 1120 µM)
MIC (Salmonella typhi): 512 µg/mL (≈ 1120 µM)
MIC (Candida albicans): 512 µg/mL (≈ 1120 µM)
MIC (Pichia norvegensis): 512 µg/mL (≈ 1120 µM)
MIC (Cyberlindnera jadinii): 512 µg/mL (≈ 1120 µM)
MIC (Saccharomyces cerevisiae): 256 µg/mL (≈ 562 µM)
MIC (Aspergillus flavus): 512 µg/mL (≈ 1120 µM)

CC(=O)Nc1ccc(S(=O)(=O)Cc2nc3ccccc3n2Cc2cccc(F)c2)cc1
MIC (Staphylococcus aureus [1]): 512 µg/mL (≈ 1170 µM)
MIC (Staphylococcus aureus [2]): 256 µg/mL (≈ 585 µM)
MIC (Bacillus subtilis): 512 µg/mL (≈ 1170 µM)
MIC (Micrococcus luteus): 512 µg/mL (≈ 1170 µM)
MIC (Bacillus): 256 µg/mL (≈ 585 µM)
MIC (Escherichia coli): 128 µg/mL (≈ 293 µM)
MIC (Pseudomonas aeruginosa): 256 µg/mL (≈ 585 µM)
MIC (Salmonella typhi): 128 µg/mL (≈ 293 µM)
MIC (Candida albicans): 256 µg/mL (≈ 585 µM)
MIC (Pichia norvegensis): 512 µg/mL (≈ 1170 µM)
MIC (Cyberlindnera jadinii): 512 µg/mL (≈ 1170 µM)
MIC (Saccharomyces cerevisiae): 32 µg/mL (≈ 73.1 µM)
MIC (Aspergillus flavus): 256 µg/mL (≈ 585 µM)

CCCCCn1c(CS(=O)(=O)c2ccc(NC(C)=O)cc2)nc2ccccc21
MIC (Staphylococcus aureus [1]): 32 µg/mL (≈ 80.1 µM)
MIC (Staphylococcus aureus [2]): 128 µg/mL (≈ 320 µM)
MIC (Bacillus subtilis): 64 µg/mL (≈ 160 µM)
MIC (Micrococcus luteus): 32 µg/mL (≈ 80.1 µM)
MIC (Bacillus): 256 µg/mL (≈ 641 µM)
MIC (Escherichia coli): 256 µg/mL (≈ 641 µM)
MIC (Pseudomonas aeruginosa): 4 µg/mL (≈ 10 µM)
MIC (Salmonella typhi): 32 µg/mL (≈ 80.1 µM)
MIC (Candida albicans): 256 µg/mL (≈ 641 µM)
MIC (Pichia norvegensis): 16 µg/mL (≈ 40 µM)
MIC (Cyberlindnera jadinii): 32 µg/mL (≈ 80.1 µM)
MIC (Saccharomyces cerevisiae): 64 µg/mL (≈ 160 µM)
MIC (Aspergillus flavus): 32 µg/mL (≈ 80.1 µM)

CCCCCCCn1c(CS(=O)(=O)c2ccc(NC(C)=O)cc2)nc2ccccc21
MIC (Staphylococcus aureus [1]): 8 µg/mL (≈ 18.7 µM)
MIC (Staphylococcus aureus [2]): 512 µg/mL (≈ 1200 µM)
MIC (Bacillus subtilis): 256 µg/mL (≈ 599 µM)
MIC (Micrococcus luteus): 512 µg/mL (≈ 1200 µM)
MIC (Bacillus): 256 µg/mL (≈ 599 µM)
MIC (Escherichia coli): 64 µg/mL (≈ 150 µM)
MIC (Pseudomonas aeruginosa): 512 µg/mL (≈ 1200 µM)
MIC (Salmonella typhi): 512 µg/mL (≈ 1200 µM)
MIC (Candida albicans): 512 µg/mL (≈ 1200 µM)
MIC (Pichia norvegensis): 512 µg/mL (≈ 1200 µM)
MIC (Cyberlindnera jadinii): 128 µg/mL (≈ 299 µM)
MIC (Saccharomyces cerevisiae): 512 µg/mL (≈ 1200 µM)
MIC (Aspergillus flavus): 256 µg/mL (≈ 599 µM)

CCCCCCCCCCCCn1c(CS(=O)(=O)c2ccc(NC(C)=O)cc2)nc2ccccc21
MIC (Staphylococcus aureus [1]): 512 µg/mL (≈ 1030 µM)
MIC (Staphylococcus aureus [2]): 512 µg/mL (≈ 1030 µM)
MIC (Bacillus subtilis): 512 µg/mL (≈ 1030 µM)
MIC (Micrococcus luteus): 512 µg/mL (≈ 1030 µM)
MIC (Bacillus): 512 µg/mL (≈ 1030 µM)
MIC (Escherichia coli): 256 µg/mL (≈ 514 µM)
MIC (Pseudomonas aeruginosa): 512 µg/mL (≈ 1030 µM)
MIC (Salmonella typhi): 512 µg/mL (≈ 1030 µM)
MIC (Candida albicans): 512 µg/mL (≈ 1030 µM)
MIC (Pichia norvegensis): 512 µg/mL (≈ 1030 µM)
MIC (Cyberlindnera jadinii): 512 µg/mL (≈ 1030 µM)
MIC (Saccharomyces cerevisiae): 512 µg/mL (≈ 1030 µM)
MIC (Aspergillus flavus): 512 µg/mL (≈ 1030 µM)

CCCn1c(CS(=O)(=O)c2ccc(NC(C)=O)cc2)nc2ccccc21
MIC (Staphylococcus aureus [1]): 128 µg/mL (≈ 345 µM)
MIC (Staphylococcus aureus [2]): 64 µg/mL (≈ 172 µM)
MIC (Bacillus subtilis): 16 µg/mL (≈ 43.1 µM)
MIC (Micrococcus luteus): 256 µg/mL (≈ 689 µM)
MIC (Bacillus): 64 µg/mL (≈ 172 µM)
MIC (Escherichia coli): 128 µg/mL (≈ 345 µM)
MIC (Pseudomonas aeruginosa): 128 µg/mL (≈ 345 µM)
MIC (Salmonella typhi): 32 µg/mL (≈ 86.1 µM)
MIC (Candida albicans): 64 µg/mL (≈ 172 µM)
MIC (Pichia norvegensis): 16 µg/mL (≈ 43.1 µM)
MIC (Cyberlindnera jadinii): 64 µg/mL (≈ 172 µM)
MIC (Saccharomyces cerevisiae): 16 µg/mL (≈ 43.1 µM)
MIC (Aspergillus flavus): 128 µg/mL (≈ 345 µM)

CCCCCCCCCCn1c(CS(=O)(=O)c2ccc(N)cc2)nc2ccccc21
MIC (Staphylococcus aureus [1]): 512 µg/mL (≈ 1200 µM)
MIC (Staphylococcus aureus [2]): 512 µg/mL (≈ 1200 µM)
MIC (Bacillus subtilis): 512 µg/mL (≈ 1200 µM)
MIC (Micrococcus luteus): 512 µg/mL (≈ 1200 µM)
MIC (Bacillus): 512 µg/mL (≈ 1200 µM)
MIC (Escherichia coli): 512 µg/mL (≈ 1200 µM)
MIC (Pseudomonas aeruginosa): 512 µg/mL (≈ 1200 µM)
MIC (Salmonella typhi): 512 µg/mL (≈ 1200 µM)
MIC (Candida albicans): 512 µg/mL (≈ 1200 µM)
MIC (Pichia norvegensis): 512 µg/mL (≈ 1200 µM)
MIC (Cyberlindnera jadinii): 8 µg/mL (≈ 18.7 µM)
MIC (Saccharomyces cerevisiae): 512 µg/mL (≈ 1200 µM)
MIC (Aspergillus flavus): 512 µg/mL (≈ 1200 µM)

Nc1ccc(S(=O)(=O)Cc2nc3ccccc3n2Cc2ccccc2Cl)cc1
MIC (Staphylococcus aureus [1]): 16 µg/mL (≈ 38.8 µM)
MIC (Staphylococcus aureus [2]): 32 µg/mL (≈ 77.7 µM)
MIC (Bacillus subtilis): 16 µg/mL (≈ 38.8 µM)
MIC (Micrococcus luteus): 64 µg/mL (≈ 155 µM)
MIC (Bacillus): 256 µg/mL (≈ 621 µM)
MIC (Escherichia coli): 128 µg/mL (≈ 311 µM)
MIC (Pseudomonas aeruginosa): 16 µg/mL (≈ 38.8 µM)
MIC (Salmonella typhi): 16 µg/mL (≈ 38.8 µM)
MIC (Candida albicans): 16 µg/mL (≈ 38.8 µM)
MIC (Pichia norvegensis): 512 µg/mL (≈ 1240 µM)
MIC (Cyberlindnera jadinii): 512 µg/mL (≈ 1240 µM)
MIC (Saccharomyces cerevisiae): 512 µg/mL (≈ 1240 µM)
MIC (Aspergillus flavus): 32 µg/mL (≈ 77.7 µM)

CC(=O)Nc1ccc(S(=O)(=O)Cc2nc3ccccc3n2Cc2ccccc2Cl)cc1
MIC (Staphylococcus aureus [1]): 32 µg/mL (≈ 70.5 µM)
MIC (Staphylococcus aureus [2]): 32 µg/mL (≈ 70.5 µM)
MIC (Bacillus subtilis): 32 µg/mL (≈ 70.5 µM)
MIC (Micrococcus luteus): 64 µg/mL (≈ 141 µM)
MIC (Bacillus): 512 µg/mL (≈ 1130 µM)
MIC (Escherichia coli): 32 µg/mL (≈ 70.5 µM)
MIC (Pseudomonas aeruginosa): 16 µg/mL (≈ 35.2 µM)
MIC (Salmonella typhi): 16 µg/mL (≈ 35.2 µM)
MIC (Candida albicans): 32 µg/mL (≈ 70.5 µM)
MIC (Pichia norvegensis): 512 µg/mL (≈ 1130 µM)
MIC (Cyberlindnera jadinii): 512 µg/mL (≈ 1130 µM)
MIC (Saccharomyces cerevisiae): 512 µg/mL (≈ 1130 µM)
MIC (Aspergillus flavus): 8 µg/mL (≈ 17.6 µM)

CCCCCCCCCCCCCCCCCCn1c(CS(=O)(=O)c2ccc(NC(C)=O)cc2)nc2ccccc21
MIC (Staphylococcus aureus [1]): 128 µg/mL (≈ 220 µM)
MIC (Staphylococcus aureus [2]): 512 µg/mL (≈ 880 µM)
MIC (Bacillus subtilis): 512 µg/mL (≈ 880 µM)
MIC (Micrococcus luteus): 512 µg/mL (≈ 880 µM)
MIC (Bacillus): 512 µg/mL (≈ 880 µM)
MIC (Escherichia coli): 512 µg/mL (≈ 880 µM)
MIC (Pseudomonas aeruginosa): 512 µg/mL (≈ 880 µM)
MIC (Salmonella typhi): 512 µg/mL (≈ 880 µM)
MIC (Candida albicans): 512 µg/mL (≈ 880 µM)
MIC (Pichia norvegensis): 512 µg/mL (≈ 880 µM)
MIC (Cyberlindnera jadinii): 512 µg/mL (≈ 880 µM)
MIC (Saccharomyces cerevisiae): 512 µg/mL (≈ 880 µM)
MIC (Aspergillus flavus): 512 µg/mL (≈ 880 µM)
